Data on one molecule can be found in ChEMBL document CHEMBL3856243, “Structure-Activity Relationships and Kinetic Studies of Peptidic Antagonists of CBX Chromodomains” (J Med Chem, 2016).

The source made the active and inactive calls. The calls are words filed in the database; no cut-off is given here. Square brackets hold non-standard residues; d marks the D form. Peptide text beside a SMILES is read from it. * marks the point of attachment. Benzoyl(4-tBu) = CC(C)(C)c1ccc(C(=O)*)cc1; Lys(Et2) = CCN(CC)CCCC[C@H](N)C(=O)O

One may read the Kd as the equilibrium constant for the complex coming apart. Low values mean a tighter complex, high ones a looser complex.

Test [1] concerns PC-3. Briefly: Antiproliferative activity against human PC3 cells assessed as reduction in cell count at 30 uM measured after 72 hrs by DAPI-staining based microscopic method. In kind it is functional. The essentials:
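PC3 cells seeded at 400/well, adhered overnight, then given DMEM + 10% FBS with 30 µM compound or DMSO for 72 h; fixed in ice-cold methanol, rehydrated in PBS, nuclei stained with DAPI (0.05 µg/ml) and counted by high content microscopy; counts normalized to DMSO control (n ≥ 4).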

For test [2], the target named is T1, Chromodomain Y-like protein 2 (Homo sapiens, UniProt Q8N8U2).
T1 sequence (Q8N8U2 whole entry): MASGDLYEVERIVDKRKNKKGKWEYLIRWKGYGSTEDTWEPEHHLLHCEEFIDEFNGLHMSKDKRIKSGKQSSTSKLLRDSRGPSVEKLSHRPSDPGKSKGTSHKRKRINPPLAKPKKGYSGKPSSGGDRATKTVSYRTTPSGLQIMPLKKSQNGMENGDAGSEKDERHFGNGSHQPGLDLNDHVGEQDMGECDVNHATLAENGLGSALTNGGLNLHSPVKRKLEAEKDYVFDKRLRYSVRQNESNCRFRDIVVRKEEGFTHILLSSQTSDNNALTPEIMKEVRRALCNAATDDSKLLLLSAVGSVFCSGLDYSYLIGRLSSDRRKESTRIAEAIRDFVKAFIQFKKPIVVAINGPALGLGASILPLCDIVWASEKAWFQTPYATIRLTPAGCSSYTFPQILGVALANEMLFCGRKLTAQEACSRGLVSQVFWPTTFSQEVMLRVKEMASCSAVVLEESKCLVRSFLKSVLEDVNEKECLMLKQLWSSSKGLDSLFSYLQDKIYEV

The target in test [3] is T2, Chromodomain Y-like protein (Homo sapiens, UniProt Q9Y232).
T2 sequence (Q9Y232 whole entry): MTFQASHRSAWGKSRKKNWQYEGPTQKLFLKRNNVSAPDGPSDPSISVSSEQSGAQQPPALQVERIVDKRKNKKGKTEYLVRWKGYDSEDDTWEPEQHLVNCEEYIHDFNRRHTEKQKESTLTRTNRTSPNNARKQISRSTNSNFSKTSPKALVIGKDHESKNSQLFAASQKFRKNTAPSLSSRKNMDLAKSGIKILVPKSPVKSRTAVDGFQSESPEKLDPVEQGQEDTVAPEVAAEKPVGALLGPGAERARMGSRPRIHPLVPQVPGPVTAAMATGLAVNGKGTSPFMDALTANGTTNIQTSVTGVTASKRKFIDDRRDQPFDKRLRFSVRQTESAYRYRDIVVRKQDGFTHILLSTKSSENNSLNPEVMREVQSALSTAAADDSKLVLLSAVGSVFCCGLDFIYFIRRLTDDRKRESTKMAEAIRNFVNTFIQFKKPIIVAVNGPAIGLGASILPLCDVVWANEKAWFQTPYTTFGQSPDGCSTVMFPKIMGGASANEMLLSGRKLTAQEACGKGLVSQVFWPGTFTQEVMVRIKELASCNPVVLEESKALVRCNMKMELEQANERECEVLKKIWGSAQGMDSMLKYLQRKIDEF
Description: Binding affinity to human N-terminal GST-tagged CDYL1b chromodomain (1 to 78 residues) expressed in Escherichia coli Rosetta BL21(DE3)pLysS by ITC method. (Isothermal titration calorimetry measures the heat released or taken up as one component is titrated into another.)

For test [4], the target named is T3, Testis-specific chromodomain protein Y 1 (Homo sapiens, UniProt Q9Y6F8).
T3 sequence (Q9Y6F8 whole entry): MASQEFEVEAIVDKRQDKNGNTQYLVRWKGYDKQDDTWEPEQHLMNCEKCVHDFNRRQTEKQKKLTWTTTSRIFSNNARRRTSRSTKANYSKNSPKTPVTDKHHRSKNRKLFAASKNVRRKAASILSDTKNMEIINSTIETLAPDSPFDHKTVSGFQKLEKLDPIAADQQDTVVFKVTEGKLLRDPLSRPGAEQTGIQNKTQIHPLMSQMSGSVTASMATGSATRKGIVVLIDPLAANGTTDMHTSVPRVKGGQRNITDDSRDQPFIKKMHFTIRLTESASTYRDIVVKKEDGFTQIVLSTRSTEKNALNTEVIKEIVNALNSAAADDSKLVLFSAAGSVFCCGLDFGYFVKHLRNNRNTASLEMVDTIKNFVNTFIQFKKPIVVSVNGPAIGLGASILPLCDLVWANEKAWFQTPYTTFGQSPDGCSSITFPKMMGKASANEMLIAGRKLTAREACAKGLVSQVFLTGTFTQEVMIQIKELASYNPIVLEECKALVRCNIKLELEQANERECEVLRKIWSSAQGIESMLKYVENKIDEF
Briefly: Binding affinity to human N-terminal GST-tagged CDY1 chromodomain (1 to 101 residues) expressed in Escherichia coli Rosetta BL21(DE3)pLysS by ITC method.

The target of test [5] is T4, Chromobox protein homolog 8 (Homo sapiens, UniProt Q9HC52).
T4 sequence (Q9HC52 whole entry): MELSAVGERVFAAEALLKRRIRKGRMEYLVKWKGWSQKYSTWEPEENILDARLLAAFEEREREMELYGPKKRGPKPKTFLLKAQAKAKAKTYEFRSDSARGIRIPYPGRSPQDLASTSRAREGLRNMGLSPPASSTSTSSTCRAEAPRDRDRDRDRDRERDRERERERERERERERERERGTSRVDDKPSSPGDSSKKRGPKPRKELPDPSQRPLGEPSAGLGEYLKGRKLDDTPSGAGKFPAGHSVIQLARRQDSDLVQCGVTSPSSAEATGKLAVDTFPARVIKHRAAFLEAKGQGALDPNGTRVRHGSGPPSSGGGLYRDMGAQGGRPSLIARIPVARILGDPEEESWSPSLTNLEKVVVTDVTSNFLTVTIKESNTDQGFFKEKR
Briefly: Binding affinity to human N-terminal his-tagged CBX8 chromodomain (8 to 61 residues) expressed in Escherichia coli Rosetta BL21(DE3)pLysS by ITC method.

The target in test [6] is T5, Chromobox protein homolog 6 (Homo sapiens, UniProt O95503).
T5 sequence (O95503 whole entry): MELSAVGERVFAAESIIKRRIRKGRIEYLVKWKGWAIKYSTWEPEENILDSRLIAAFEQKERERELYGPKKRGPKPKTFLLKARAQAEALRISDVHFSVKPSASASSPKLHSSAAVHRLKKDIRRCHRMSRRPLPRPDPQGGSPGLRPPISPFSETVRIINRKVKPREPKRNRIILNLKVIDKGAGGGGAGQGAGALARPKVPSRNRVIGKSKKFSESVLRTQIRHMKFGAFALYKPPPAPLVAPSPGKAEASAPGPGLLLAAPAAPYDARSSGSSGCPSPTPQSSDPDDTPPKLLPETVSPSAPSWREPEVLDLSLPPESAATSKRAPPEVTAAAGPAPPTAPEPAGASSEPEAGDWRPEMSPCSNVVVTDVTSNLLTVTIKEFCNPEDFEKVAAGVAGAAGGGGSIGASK
Briefly: Binding affinity to human N-terminal his-tagged CBX6 chromodomain (8 to 65 residues) expressed in Escherichia coli Rosetta BL21(DE3)pLysS by ITC method.

For test [7], the target named is T6, Chromobox protein homolog 2 (Homo sapiens, UniProt Q14781).
T6 sequence (Q14781 whole entry): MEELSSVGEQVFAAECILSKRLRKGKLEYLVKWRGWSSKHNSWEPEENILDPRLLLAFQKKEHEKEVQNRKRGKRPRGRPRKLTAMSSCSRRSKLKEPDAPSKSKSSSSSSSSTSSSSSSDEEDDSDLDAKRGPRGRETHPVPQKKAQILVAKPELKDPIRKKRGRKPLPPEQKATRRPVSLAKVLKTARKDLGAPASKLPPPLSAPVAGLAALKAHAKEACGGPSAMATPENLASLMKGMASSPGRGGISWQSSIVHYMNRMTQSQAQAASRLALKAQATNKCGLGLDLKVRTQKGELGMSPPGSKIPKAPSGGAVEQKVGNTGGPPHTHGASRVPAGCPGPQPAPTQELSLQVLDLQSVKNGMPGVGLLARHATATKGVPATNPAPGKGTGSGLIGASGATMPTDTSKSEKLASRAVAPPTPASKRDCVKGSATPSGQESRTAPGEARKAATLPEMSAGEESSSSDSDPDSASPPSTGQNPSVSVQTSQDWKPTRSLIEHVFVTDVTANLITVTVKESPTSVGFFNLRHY
Description: Binding affinity to human N-terminal his-tagged CBX2 chromodomain (9 to 66 residues) expressed in Escherichia coli Rosetta BL21(DE3)pLysS by ITC method.

The target in test [8] is Chromobox protein homolog 5 (Homo sapiens, UniProt P45973). Description: Binding affinity to CBX5 chromodomain (unknown origin) by ITC method.
In test [9] the target is Chromobox protein homolog 1 (Homo sapiens, UniProt P83916). Description: Binding affinity to CBX1 chromodomain (unknown origin) by ITC method.
Test [10] deals with Chromobox protein homolog 3 (Homo sapiens, UniProt Q13185). Briefly: Binding affinity to CBX3 chromodomain (unknown origin) by ITC method.
Chain of Chromobox protein homolog 3 (Q13185 whole entry): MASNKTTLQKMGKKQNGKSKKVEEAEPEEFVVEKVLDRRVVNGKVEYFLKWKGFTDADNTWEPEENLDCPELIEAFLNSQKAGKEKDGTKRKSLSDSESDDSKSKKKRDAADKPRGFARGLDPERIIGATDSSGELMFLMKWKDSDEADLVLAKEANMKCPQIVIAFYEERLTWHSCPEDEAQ

Chain of Chromobox protein homolog 5 (P45973 whole entry): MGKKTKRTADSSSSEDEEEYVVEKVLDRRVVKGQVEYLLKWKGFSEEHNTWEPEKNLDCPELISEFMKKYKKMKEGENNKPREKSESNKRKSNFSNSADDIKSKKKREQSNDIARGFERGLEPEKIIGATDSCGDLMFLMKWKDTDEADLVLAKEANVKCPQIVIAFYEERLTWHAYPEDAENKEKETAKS
Chain of Chromobox protein homolog 1 (P83916 whole entry): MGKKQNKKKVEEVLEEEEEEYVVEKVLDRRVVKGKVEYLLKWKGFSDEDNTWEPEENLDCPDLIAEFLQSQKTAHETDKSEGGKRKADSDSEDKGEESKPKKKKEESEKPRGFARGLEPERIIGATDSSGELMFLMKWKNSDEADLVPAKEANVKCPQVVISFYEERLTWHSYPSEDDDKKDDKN

Regarding `CCN(CC)CCCC[C@H](NC(=O)[C@H](CC(C)C)NC(=O)[C@H](C)NC(=O)[C@H](Cc1ccccc1)NC(=O)c1ccc(C(C)(C)C)cc1)C(=O)N[C@@H](CO)C(=O)OC` ({Benzoyl(4-tBu)}-FAL[Lys(Et2)]S-OMe), the result in test [1] was Active. Also, the Kd in test [2] was determined as 850 nM; in test [3], 910 nM; in test [4] it was 6300 nM; in test [5], 1200 nM; in test [6], 610 nM; in [7], 1800 nM. Also, the dissociation constant (Kd) in test [8], in [9] and in [10] was > 100000 nM each time.
